The results in this text go back to ChEMBL document CHEMBL1126730, “Synthesis and pharmacological evaluation of 4a-phenanthrenamine derivatives acting at the phencyclidine binding site of the N-methyl-D-aspartate receptor complex” (J Med Chem, 1993).

The structures appear in SMILES notation.

The species entered for series [1] is Mus musculus. Briefly: Testing for ataxia was done by using an inverted screen technique. The format is functional. In a few lines: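 Inverted-screen test in CF-1 mice (22-28 g), scored 5 min after retrobulbar test agent in 0.9% saline (5 mL/kg), immediately before NMDA injection.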
Series [2] concerns the target T1, Glutamate NMDA receptor (Rattus norvegicus) (UniProt P35439+Q00959+Q00960+Q00961+Q62645+Q8VHN2+Q9R1M7). Briefly: Evaluated in vivo for its NMDA antagonist activity by the inhibition of NMDA-induced lethality in mice. The format is functional, organism-based. The note with it: Mus musculus; target entry is the homologue from another species. An outline of the steps:
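CF-1 mice, 22-28 g. Test agent or vehicle (0.9% saline, 5 mL/kg) was given by retrobulbar injection 5 min before a 25 mg/kg NMDA bolus given retrobulbar in the other eye. Endpoint was prevention of lethality.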

Series [3] deals with Glutamate NMDA receptor. Briefly: Ability to inhibit glutamate induced accumulation of [45 [Ca2+]] in cultured rat cortical neurons. In kind it is functional. An outline of the steps: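 Fetal rat cortical hemisphere dissociated cultures used on day 14-16 after plating. Medium was serum- and Mg-free HBSS with 1.4 mM CaCl2, pH 7.4 (35 mM bicarbonate), 37 °C, 5% CO2. Cells were exposed 30 min to 100 μM L-glutamate (final) plus [45Ca2+] (2 μCi/mL) ± test agent, washed with saline, lysed, and counted. Baseline was subtracted.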

In series [4] the target is Glutamate NMDA receptor. Briefly: Binding affinity towards PCP site of the NMDA receptor was measured by displacement of […] in […]. The format is tissue-based, Brain. A general note: In a radioligand displacement assay an active substance lowers the binding of a labelled ligand.
In series [5] the target is T1, Glutamate NMDA receptor (Rattus norvegicus). Briefly: Percent inhibition at PCP site of NMDA receptor complex was measured by displacement of […] in whole rat brain homogenate at 10 E-7 M. The format is tissue-based. An outline of the steps:
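[3H]TCP displacement from rat brain membrane preparation (cortical membranes in the methods; whole-brain homogenate in the assay description), following a previously published procedure.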

Series [6] can be described thus: Partition coefficient (logP) (HPLC). In kind it is physicochemical. To be noted: octanol/water.
Series [7] in a line: Partition coefficient was measured using a standard shake flask (SF) method at pH 7.4. The format is physicochemical. To be noted: octanol/water. An outline of the steps:
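Shake-flask partitioning at pH 7.4.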

The molecule `c1ccc(C2(N3CCCCC3)CCCCC2)cc1` [PHENCYCLIDINE] came in with an Ataxia in series [1] of 1 mg/kg. It took a dose of 0.55 mg/kg to reach the 50% effect level in series [2] (ED50). Half-maximal inhibition in series [3] (IC50) required 200 nM.
Regarding `CNC12CC=CCC1CC(C)c1ccccc12` (configuration not stated), the IC50 (commonly the concentration that inhibits the measured activity by half) in series [4] was 654 nM.
For the molecule `CNC12CCCCC1CCc1sccc12` (configuration not stated), the results for the IC50 in series [4] and in series [3] were 31 nM and 350 nM, respectively. This molecule registered an Ataxia in series [1] of 1 mg/kg. Besides, the ED50 (in general, the dose that gives a 50% effect, or the effect in half of the subjects) in series [2] was determined as 0.89 mg/kg.
In the case of `c1ccc2c(c1)CCC1CCCCC21N1CCCCC1` (configuration not stated), the inhibition – broadly, the percentage by which the read-out fell short of the control – in series [5] came out at 7%.
In series [4], `NC12CCCCC1COc1ccccc12` (configuration not stated) gave an IC50 of 178 nM. Moreover, the Ataxia in series [1] is 10 mg/kg. In series [2], the 50% effect level (ED50) was put at a dose of 5.7 mg/kg.
Turning to `N#CC1CCC2(N)c3ccccc3CCC2C1` (configuration not stated), the inhibition in series [5] came out at 2%.
For the molecule `CNC12CC=CCC1CSc1ccccc12` (configuration not stated), the IC50 in series [4] came to 69 nM; in series [3] it was 420 nM. Also, the Ataxia in series [1] is 1.8 mg/kg. Moreover, it took a dose of 2 mg/kg to reach the 50% effect level in series [2] (ED50).
In turn, `CNC12CC=CCC1CC(C)(C)c1ccccc12` (configuration not stated) yielded an inhibition in series [5] of 0%.
`CNC12CCCCC1CCc1c(C)cc(OC)cc12` (configuration not stated): the logP (in general, the decadic logarithm of the partition coefficient of the neutral form, usually between octanol and water) in series [6] was 4.02. For the same molecule, the IC50 in series [4] was 53.5 nM; in series [3], 930 nM. This molecule yielded an Ataxia in series [1] of 3.3 mg/kg. For the same molecule, the ED50 in series [2] stood at 5.6 mg/kg. Besides, the logD (in general, lipophilicity at a set pH, counting ionised and neutral species) in series [7] is 1.72.
Molecule `CCNC12CCCCC1CCc1ccccc12` (configuration not stated) registered a logP in series [6] of 3.41. Moreover, the IC50 in series [4] amounted to 199 nM. In addition, the logD in series [7] was 1.15.
On to `NC12CC=CCC1CSc1ccccc12` (configuration not stated), for which the figures for the IC50 in series [4] and in series [3] were 101 nM and 1700 nM, respectively.
As for `CNC12CCCCC1CC(=O)c1ccccc12` (configuration not stated), the logP in series [6] came out at 2.41. This molecule also yielded an IC50 in series [4] of 270 nM. In series [7], this molecule showed a logD of 0.78.
Take `NC12CCCCC1CSc1ccccc12` (configuration not stated): the half-inhibitory concentration (IC50) in series [4] was determined as 80.6 nM; in series [3], 1870 nM. In series [1], this molecule showed an Ataxia of 4.7 mg/kg. This molecule also yielded a 50% effective dose (ED50) in series [2] of 2.9 mg/kg.
For the molecule `CNC12CCCCC1CSc1ccccc12` (configuration not stated), in series [6], the logP amounted to 3.88. Besides, the IC50 was 62 nM in series [4] and 710 nM in series [3]. Further, the Ataxia in series [1] is 1.5 mg/kg. The same molecule displayed an ED50 in series [2] of 0.7 mg/kg. Besides, the logD in series [7] worked out at 1.54.
Molecule `CNC1(c2ccccc2Cl)CCCCC1=O` (configuration not stated) [KETAMINE] came in with an Ataxia in series [1] of 10 mg/kg. Also, the ED50 in series [2] amounted to 6 mg/kg. The molecule also yielded an IC50 in series [3] of 8860 nM. The logD in series [7] was determined as 2.18.
On to `CN(C)C12CCCCC1CCc1ccccc12` (configuration not stated), for which the IC50 in series [4] is 21 nM; in series [3] it was 1630 nM. Also, the Ataxia in series [1] was less than 0.3 mg/kg. This molecule came in with an ED50 in series [2] of 1.6 mg/kg.
Turning to `CNC12CC=CCC1CCc1sccc12` (configuration not stated), the IC50 in series [4] is 57 nM. That is a double-digit nanomolar value.
Consider `NC12CC=CCC1CCc1ccc(O)cc12` (configuration not stated), for which the figures for the IC50 in series [4] and in series [3] were 28 nM and 1600 nM, respectively. In series [1], this molecule showed an Ataxia of 1.5 mg/kg. In addition, the 50% effect level in series [2] (ED50) was put at a dose of 4.6 mg/kg.
`NCC1CCC2(N)c3ccccc3CCC2C1` (configuration not stated) returned an inhibition in series [5] of 1%.
Consider `CNC12CCCCC1COc1ccccc12` (configuration not stated), for which the logP in series [6] worked out at 3.31. Further, the IC50 came out at 113 nM in series [4] and 2300 nM in series [3]. In series [1], this molecule showed an Ataxia of 0.63 mg/kg. The molecule also registered an ED50 in series [2] of 3.7 mg/kg. This molecule displayed a logD in series [7] of 0.96.
In turn, `NC12CCCCC1CCc1ccccc12` (single isomer, unassigned; form 2) registered an ED50 in series [2] of 10 mg/kg.
For `CNC12CCC(CN)CC1CCc1ccccc12` (configuration not stated), the logP in series [6] is 2. Further, in series [5], the inhibition was found to be 8%.
With `NC12CCCCC1CCc1ccccc12` (configuration not stated), it took a dose of 0.64 mg/kg to reach the 50% effect level in series [2] (ED50).
As for `NC12CCCCC1CCc1ccccc12` (single isomer, unassigned; form 1), the IC50 in series [4] came out at 11.3 nM; in series [3], 480 nM. Besides, the Ataxia in series [1] is less than 0.3 mg/kg.
In the case of `CNC12CCCCC1CC(C)(C)c1ccccc12` (configuration not stated), the IC50 in series [4] is 20800 nM.
With `CN[C@@]12CCCCC1CCc1ccccc12` (some centres not stated), the 50% inhibitory concentration (IC50) in series [4] amounted to 41.5 nM; in series [3] it was 810 nM. This molecule also yielded an Ataxia in series [1] of 1 mg/kg. This molecule yielded an ED50 in series [2] of 0.97 mg/kg.
The like results for `C=CCNC12CCCCC1CCc1ccccc12` (configuration not stated) were, in that order, 86 nM, 920 nM, less than 1 mg/kg and 10 mg/kg.
`CNC1(C)c2ccccc2CCC12CCCC2` (configuration not stated) had an inhibition in series [5] of 5%.
Regarding `CNC12CC=CCC1COc1ccccc12` (configuration not stated), the IC50 in series [4] turned out to be 122 nM.
In the case of `CNC12CC(O)CCC1CCc1ccccc12` (configuration not stated), the logP in series [6] is 2.37. This molecule registered an IC50 in series [4] of 500 nM.
